Reference: ChEMBL document CHEMBL4819032, “Structure-based design of highly selective 2,4,5-trisubstituted pyrimidine CDK9 inhibitors as anti-cancer agents” (Eur J Med Chem, 2021)

What was measured:
Homo sapiens [1] = species: Homo sapiens; experiment: Selectivity index, ratio of Ki for inhibition of recombinant human full length […]
Homo sapiens [2] = species: Homo sapiens; experiment: Selectivity index, ratio of Ki for inhibition of recombinant human full length CDK2/Cyclin A to Ki for inhibition of recombinant human full length CDK9/Cyclin T1
Method in brief: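 Ratio of apparent Ki values for the two CDK/cyclin complexes. Each Ki is derived from an IC50 (10-point radiometric dose-response, ATP at Km(app)) using the kinase's Km(ATP). The selectivity index is defined as Ki(CDK2)/Ki(CDK9).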

MCF7 = experiment: Growth inhibition of human MCF7 cells after 48 hrs by MTT assay; format: functional
CDK2/Cyclin A2 = CDK2/Cyclin A2 (Homo sapiens, UniProt P24941); experiment: Inhibition of recombinant human full length CDK2/Cyclin A using histone H1 as substrate incubated for 40 mins in presence of [gamma-33P]-ATP by scintillation counting method; format: protein-complex assay
[3] = biological target: Cyclin-dependent kinase 1/cyclin B1 (Homo sapiens, UniProt P06493); experiment: Inhibition of recombinant human full length CDK1/Cyclin B using histone H1 as substrate incubated for 40 mins in presence of [gamma-33P]-ATP by scintillation counting method; format: protein-complex assay
Sequence of Cyclin-dependent kinase 1/cyclin B1 (P06493 whole entry): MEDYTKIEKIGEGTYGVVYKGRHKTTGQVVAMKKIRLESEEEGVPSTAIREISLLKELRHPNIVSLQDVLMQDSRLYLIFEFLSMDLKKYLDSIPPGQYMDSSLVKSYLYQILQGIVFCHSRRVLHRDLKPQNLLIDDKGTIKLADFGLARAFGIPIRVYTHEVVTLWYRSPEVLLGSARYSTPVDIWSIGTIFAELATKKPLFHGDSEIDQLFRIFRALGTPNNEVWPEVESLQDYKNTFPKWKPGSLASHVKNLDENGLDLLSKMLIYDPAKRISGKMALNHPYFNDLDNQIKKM
Sequence of Cyclin-dependent kinase 1/cyclin B1 (P14635 whole entry, further chain): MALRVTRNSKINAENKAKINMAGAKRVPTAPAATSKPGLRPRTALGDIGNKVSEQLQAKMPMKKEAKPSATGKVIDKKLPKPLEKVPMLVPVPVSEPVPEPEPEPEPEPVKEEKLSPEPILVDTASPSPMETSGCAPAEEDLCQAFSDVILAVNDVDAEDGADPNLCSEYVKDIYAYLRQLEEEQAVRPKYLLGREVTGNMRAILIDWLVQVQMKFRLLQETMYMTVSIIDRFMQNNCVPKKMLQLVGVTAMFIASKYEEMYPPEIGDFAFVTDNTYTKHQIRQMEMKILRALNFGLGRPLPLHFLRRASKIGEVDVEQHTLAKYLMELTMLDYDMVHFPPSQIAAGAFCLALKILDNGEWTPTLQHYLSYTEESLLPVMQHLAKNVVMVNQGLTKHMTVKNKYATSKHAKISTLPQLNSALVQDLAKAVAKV
Method in brief: (§1)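 Radiometric kinase assay with ATP at each kinase's Km(app). IC50 values come from 10-point dose-response curves, and apparent Ki is calculated from IC50 and the kinase's Km(ATP).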

CDK9/cyclin T1 = CDK9/cyclin T1 (Homo sapiens, UniProt P50750); experiment: Inhibition of recombinant human full length CDK9/Cyclin T1 using KTFCGTPEYLAPEVRREPRILSEEEQEMFRDFDYIADWC as substrate incubated for 40 mins in presence of [gamma-33P]-ATP by scintillation counting method; format: protein-complex assay; method in brief: as §1
Sequence of CDK9/cyclin T1 (O60563 whole entry): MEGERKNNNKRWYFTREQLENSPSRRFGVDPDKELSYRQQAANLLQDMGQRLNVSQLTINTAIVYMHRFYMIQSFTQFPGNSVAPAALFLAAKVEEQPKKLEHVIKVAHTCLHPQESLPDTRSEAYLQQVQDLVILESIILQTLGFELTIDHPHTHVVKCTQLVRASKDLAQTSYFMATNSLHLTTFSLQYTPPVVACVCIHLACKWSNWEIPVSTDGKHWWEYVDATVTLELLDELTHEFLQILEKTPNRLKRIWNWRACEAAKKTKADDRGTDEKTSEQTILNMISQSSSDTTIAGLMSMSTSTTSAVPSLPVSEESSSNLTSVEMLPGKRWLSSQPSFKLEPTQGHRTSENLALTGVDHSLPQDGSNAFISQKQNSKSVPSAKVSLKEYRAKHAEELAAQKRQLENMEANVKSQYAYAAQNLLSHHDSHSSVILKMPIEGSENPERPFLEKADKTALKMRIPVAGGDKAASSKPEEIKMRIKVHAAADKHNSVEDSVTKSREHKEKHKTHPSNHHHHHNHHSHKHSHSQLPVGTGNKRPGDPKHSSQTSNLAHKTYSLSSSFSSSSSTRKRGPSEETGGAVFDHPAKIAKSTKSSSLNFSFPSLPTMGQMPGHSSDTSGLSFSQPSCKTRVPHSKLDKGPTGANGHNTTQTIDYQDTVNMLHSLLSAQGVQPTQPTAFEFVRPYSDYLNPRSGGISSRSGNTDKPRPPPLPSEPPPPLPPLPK
Sequence of CDK9/cyclin T1 (P50750 whole entry): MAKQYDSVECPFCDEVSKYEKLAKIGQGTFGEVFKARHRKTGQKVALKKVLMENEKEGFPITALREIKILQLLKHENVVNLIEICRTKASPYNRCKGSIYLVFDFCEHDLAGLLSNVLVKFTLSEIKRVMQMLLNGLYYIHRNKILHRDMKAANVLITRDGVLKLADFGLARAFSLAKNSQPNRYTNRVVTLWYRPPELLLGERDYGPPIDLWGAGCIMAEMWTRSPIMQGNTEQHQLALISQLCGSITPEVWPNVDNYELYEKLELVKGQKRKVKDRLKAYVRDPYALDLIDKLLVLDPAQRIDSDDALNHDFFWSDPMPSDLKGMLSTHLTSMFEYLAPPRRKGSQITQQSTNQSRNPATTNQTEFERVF

[4] = biological target: Cyclin-dependent kinase 7/ cyclin H (Homo sapiens, UniProt P50613); experiment: Inhibition of recombinant human full length CDK7/Cyclin H using peptide as substrate incubated for 40 mins in presence of [gamma-33P]-ATP by scintillation counting method; format: protein-complex assay; method in brief: as §1
Sequence of Cyclin-dependent kinase 7/ cyclin H (P51946 whole entry): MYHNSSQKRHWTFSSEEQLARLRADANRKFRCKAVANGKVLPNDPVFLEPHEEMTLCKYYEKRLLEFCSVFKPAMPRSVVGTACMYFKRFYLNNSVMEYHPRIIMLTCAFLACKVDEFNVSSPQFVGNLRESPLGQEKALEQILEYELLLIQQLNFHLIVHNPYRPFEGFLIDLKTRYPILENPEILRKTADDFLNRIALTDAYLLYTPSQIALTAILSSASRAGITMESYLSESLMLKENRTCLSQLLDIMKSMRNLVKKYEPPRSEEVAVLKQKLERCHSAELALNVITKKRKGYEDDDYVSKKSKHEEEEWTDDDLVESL
Sequence of Cyclin-dependent kinase 7/ cyclin H (P50613 whole entry): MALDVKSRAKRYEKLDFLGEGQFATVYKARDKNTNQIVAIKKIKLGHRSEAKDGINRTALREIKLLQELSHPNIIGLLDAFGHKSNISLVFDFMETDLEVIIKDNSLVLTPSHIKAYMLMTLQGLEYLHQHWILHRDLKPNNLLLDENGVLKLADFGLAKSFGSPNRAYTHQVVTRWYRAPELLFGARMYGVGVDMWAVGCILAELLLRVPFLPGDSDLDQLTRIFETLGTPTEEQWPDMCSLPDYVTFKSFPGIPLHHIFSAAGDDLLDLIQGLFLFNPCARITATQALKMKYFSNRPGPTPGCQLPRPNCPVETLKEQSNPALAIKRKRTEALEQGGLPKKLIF

HCT-116 = experiment: Growth inhibition of human HCT-116 cells after 48 hrs by MTT assay; format: functional
[5] = Growth inhibition of patient derived CLL cells after 48 hrs by annexin V-FITC staining based flow cytometric analysis; format: functional; conditions: Homo sapiens, CLL-CII
Method in brief: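 Freshly isolated primary CLL cells (10⁶/mL) in RPMI with 10% foetal calf serum, L-glutamine, penicillin and streptomycin, 37 °C, 5% CO₂, exposed to inhibitor for 48 h. Cells labelled with CD19-APC and annexin V-FITC; apoptosis quantified by flow cytometry in CD19+ cells. LD50 is the concentration killing 50% of CLL cells.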

A549 = experiment: Growth inhibition of human A549 cells after 48 hrs by MTT assay; format: functional
MIA PaCa-2 = experiment: Growth inhibition of human MIA PaCa-2 cells after 48 hrs by MTT assay; format: functional
A2780 = experiment: Growth inhibition of human A2780 cells after 48 hrs by MTT assay; format: functional
HT-29 = experiment: Growth inhibition of human HT-29 cells after 48 hrs by MTT assay; format: functional
MDA-MB-468 = experiment: Growth inhibition of human MDA-MB-468 cells after 48 hrs by MTT assay; format: functional
HeLa = experiment: Growth inhibition of human HeLa cells after 48 hrs by MTT assay; format: functional

CNc1nc(C)c(-c2nc(Nc3cccc(N4CCNCC4)c3)ncc2C)s1
Ratio Ki (Homo sapiens [1]): 100 | Ratio Ki (Homo sapiens [2]): 89 | GI50 (MCF7): 860 nM | Ki (CDK2/Cyclin A2): 711 nM | Ki [3]: 1120 nM | Ki (CDK9/cyclin T1): 8 nM | Ki [4]: 472 nM | GI50 (HCT-116): 830 nM

CNc1nc(C(F)(F)F)c(-c2ccnc(Nc3cccc(N4CCCNCC4)c3)n2)s1
Ratio Ki (Homo sapiens [2]): 2 | GI50 (MCF7): 650 nM | Ki (CDK2/Cyclin A2): 14 nM | Ki (CDK9/cyclin T1): 8 nM | GI50 (HCT-116): 70 nM

CNc1nc(C)c(-c2nc(Nc3cccc(N4CCOCC4)c3)ncc2C)s1
Ratio Ki (Homo sapiens [2]): 44 | GI50 (MCF7): 450 nM | Ki (CDK2/Cyclin A2): 444 nM | Ki (CDK9/cyclin T1): 10 nM | GI50 (HCT-116): 360 nM

CNc1nc(C)c(-c2nc(Nc3cccc(N4CCOCC4)c3)ncc2Cl)s1
Ratio Ki (Homo sapiens [2]): 6 | GI50 (MCF7): 720 nM | Ki (CDK2/Cyclin A2): 22 nM | Ki (CDK9/cyclin T1): 4 nM | GI50 (HCT-116): 430 nM

CNc1nc(C)c(-c2nc(Nc3cccc(N4CCN(C)CC4)c3)ncc2Cl)s1
Ratio Ki (Homo sapiens [2]): 21 | GI50 (MCF7): 680 nM | Ki (CDK2/Cyclin A2): 107 nM | Ki (CDK9/cyclin T1): 5 nM | GI50 (HCT-116): 660 nM

CNc1nc(C)c(-c2nc(Nc3cccc(N4CCN(C)CC4)c3)ncc2C)s1
Ratio Ki (Homo sapiens [2]): 29 | GI50 (MCF7): 1890 nM | Ki (CDK2/Cyclin A2): 586 nM | Ki (CDK9/cyclin T1): 20 nM | GI50 (HCT-116): 1290 nM

CNc1nc(C(C)C)c(-c2ccnc(Nc3cccc(N4CCN(C(C)=O)CC4)c3)n2)s1
Ratio Ki (Homo sapiens [2]): 8 | GI50 (MCF7): 70 nM | Ki (CDK2/Cyclin A2): 680 nM | Ki (CDK9/cyclin T1): 91 nM | GI50 (HCT-116): 80 nM

CNc1nc(C)c(-c2nc(Nc3cccc(N4CCNC(=O)CC4)c3)ncc2C)s1
Ratio Ki (Homo sapiens [2]): 28 | GI50 (MCF7): 6440 nM | Ki (CDK2/Cyclin A2): 525 nM | Ki (CDK9/cyclin T1): 19 nM | GI50 (HCT-116): 2120 nM

CNc1nc(C)c(-c2nc(Nc3cccc(N4CCN(C(C)=O)CC4)c3)ncc2C(F)(F)F)s1
Ratio Ki (Homo sapiens [2]): 13 | GI50 (MCF7): 25000 nM | Ki (CDK2/Cyclin A2): 1220 nM | Ki (CDK9/cyclin T1): 95 nM | GI50 (HCT-116): 4800 nM

CNc1nc(C)c(-c2ccnc(Nc3cccc(N4CCN(C(C)=O)CC4)c3)n2)s1
Ratio Ki (Homo sapiens [2]): 9 | GI50 (MCF7): 5280 nM | Ki (CDK2/Cyclin A2): 281 nM | Ki (CDK9/cyclin T1): 32 nM | GI50 (HCT-116): 580 nM

CNc1nc(C)c(-c2nc(Nc3cc(N4CCN(C(C)=O)CC4)cc(N4CCN(C(C)=O)CC4)c3)ncc2C#N)s1
Ratio Ki (Homo sapiens [2]): 12 | GI50 (MCF7): 2400 nM | Ki (CDK2/Cyclin A2): 248 nM | Ki (CDK9/cyclin T1): 21 nM | GI50 (HCT-116): 700 nM

CNc1nc(C)c(-c2nc(Nc3cc(C)cc(N4CCCCCC4)c3)ncc2C#N)s1
Ratio Ki (Homo sapiens [2]): 2 | GI50 (MCF7): 7040 nM | Ki (CDK2/Cyclin A2): 52 nM | Ki (CDK9/cyclin T1): 25 nM | GI50 (HCT-116): 4050 nM

CNc1nc(C)c(-c2nc(Nc3cccc(N4CCN(C(C)=O)CC4)c3)ncc2Br)s1
Ratio Ki (Homo sapiens [2]): 16 | Ki (CDK2/Cyclin A2): 125 nM | Ki (CDK9/cyclin T1): 7.5 nM

CNc1nc(C)c(-c2nc(Nc3cccc(N4CCN(S(C)(=O)=O)CC4)c3)ncc2C)s1
Ratio Ki (Homo sapiens [2]): 12 | GI50 (MCF7): 830 nM | Ki (CDK2/Cyclin A2): 87 nM | Ki (CDK9/cyclin T1): 7 nM | GI50 (HCT-116): 500 nM

C=Cc1cnc(Nc2cccc(N3CCOCC3)c2)nc1-c1sc(NC)nc1C
Ratio Ki (Homo sapiens [2]): 8 | GI50 (MCF7): > 5000 nM | Ki (CDK2/Cyclin A2): 503 nM | Ki (CDK9/cyclin T1): 62 nM | GI50 (HCT-116): > 5000 nM

CNc1nc(C)c(-c2nc(Nc3cc(C)cc(N4CCOCC4)c3)ncc2C#N)s1
Ratio Ki (Homo sapiens [2]): 3 | GI50 (MCF7): 950 nM | Ki (CDK2/Cyclin A2): 16 nM | Ki (CDK9/cyclin T1): 5 nM | GI50 (HCT-116): 490 nM

CC(=O)N1CCN(c2cccc(Nc3ncc4c(n3)-c3sc(N)nc3CC4)c2)CC1
Ratio Ki (Homo sapiens [2]): 2.5 | GI50 (MCF7): 80 nM | Ki (CDK2/Cyclin A2): 87 nM | Ki (CDK9/cyclin T1): 34 nM | GI50 (HCT-116): 60 nM

CNc1nc(C2CC2)c(-c2ccnc(Nc3cccc(C(=O)NC4CCN(C)CC4)c3)n2)s1
Ratio Ki (Homo sapiens [2]): 3 | GI50 (MCF7): 1950 nM | Ki (CDK2/Cyclin A2): 128 nM | Ki (CDK9/cyclin T1): 40 nM | GI50 (HCT-116): 770 nM

CNc1nc(C)c(-c2nc(Nc3cccc(N4CCCNCC4)c3)ncc2C)s1
Ratio Ki (Homo sapiens [1]): 100 | Ratio Ki (Homo sapiens [2]): 156 | GI50 (MCF7): 870 nM | Ki (CDK2/Cyclin A2): 1240 nM | GI50 [5]: 810 nM | Ki [3]: 785 nM | Ki (CDK9/cyclin T1): 8 nM | Ki [4]: 89 nM | GI50 (HCT-116): 1370 nM

CN1CC[C@H](c2c(O)cc(O)c3c(=O)cc(-c4ccccc4Cl)oc23)[C@H](O)C1 [ALVOCIDIB]
GI50 (A549): 145 nM | GI50 (MIA PaCa-2): 78 nM | GI50 (A2780): 64 nM | GI50 (MCF7): 92 nM | GI50 (HT-29): 131 nM | GI50 (MDA-MB-468): 96 nM | GI50 (HeLa): 43 nM | GI50 (HCT-116): 56 nM

CNc1nc(C)c(-c2nc(Nc3cccc(N4CCCCCC4)c3)ncc2C#N)s1
Ratio Ki (Homo sapiens [2]): 7 | GI50 (MCF7): 4130 nM | Ki (CDK2/Cyclin A2): 44 nM | Ki (CDK9/cyclin T1): 6 nM | GI50 (HCT-116): 1540 nM

CNc1nc(C)c(-c2ccnc(Nc3cc(N4CCN(C(C)=O)CC4)cc(N4CCN(C(C)=O)CC4)c3)n2)s1
Ratio Ki (Homo sapiens [2]): 11 | GI50 (MCF7): 420 nM | Ki (CDK2/Cyclin A2): 2070 nM | Ki (CDK9/cyclin T1): 187 nM | GI50 (HCT-116): 200 nM

CNc1nc(C)c(-c2nc(Nc3cc(N4CCOCC4)cc(N4CCOCC4)c3)ncc2C#N)s1
Ratio Ki (Homo sapiens [2]): 6 | GI50 (MCF7): 90 nM | Ki (CDK2/Cyclin A2): 55 nM | Ki (CDK9/cyclin T1): 9 nM | GI50 (HCT-116): 20 nM

CNc1ncc(-c2ccnc(Nc3cccc(N4CCCNCC4)c3)n2)s1
Ratio Ki (Homo sapiens [2]): 7 | GI50 (MCF7): 60 nM | Ki (CDK2/Cyclin A2): 22 nM | Ki (CDK9/cyclin T1): 3 nM | GI50 (HCT-116): 80 nM

CNc1nc(C)c(-c2ccnc(Nc3cc(N4CCOCC4)cc(N4CCOCC4)c3)n2)s1
Ratio Ki (Homo sapiens [2]): 18 | GI50 (MCF7): 380 nM | Ki (CDK2/Cyclin A2): 831 nM | Ki (CDK9/cyclin T1): 47 nM | GI50 (HCT-116): 340 nM

CNc1nc(C)c(-c2nc(Nc3cccc(N4CCNCC4)c3)ncc2C(F)(F)F)s1
Ratio Ki (Homo sapiens [2]): 40 | GI50 (MCF7): 3050 nM | Ki (CDK2/Cyclin A2): 1930 nM | Ki (CDK9/cyclin T1): 49 nM | GI50 (HCT-116): 4050 nM

CNc1nc(C)c(-c2nc(Nc3cccc(N4CCN(C(C)=O)CC4)c3)ncc2C)s1
Ratio Ki (Homo sapiens [2]): 66 | GI50 (MCF7): 3650 nM | Ki (CDK2/Cyclin A2): 794 nM | Ki (CDK9/cyclin T1): 12 nM | GI50 (HCT-116): 550 nM

CNc1nc(C)c(-c2nc(Nc3cc(N4CCN(C(C)=O)CC4)cc(N4CCN(C(C)=O)CC4)c3)ncc2C)s1
Ratio Ki (Homo sapiens [2]): 32 | GI50 (MCF7): 2000 nM | Ki (CDK2/Cyclin A2): 1370 nM | Ki (CDK9/cyclin T1): 43 nM | GI50 (HCT-116): 780 nM

CNc1nc(C)c(-c2nc(Nc3cc(C)cc(N4CCNCC4)c3)ncc2C#N)s1
Ratio Ki (Homo sapiens [2]): 8 | GI50 (MCF7): 610 nM | Ki (CDK2/Cyclin A2): 45 nM | Ki (CDK9/cyclin T1): 6 nM | GI50 (HCT-116): 80 nM
